# Measured values as given in the RNAGym collection of RNA variant scans (doi:10.1126/science.aae0568).
# This sample holds only a part of the variants without activity.
# B1: tRNA (parent)
# chain: GUUCCGUUGGCGUAAUGGUAACGCGUCUCCCUCCUAAGGAGAAGACUGCGGGUUCGAGUCCCGUACGGAACG
# Variants of: B1
# Assay: yeast fitness relative to wild type (ratio to wild type); higher = fitter; tRNA-Arg(CCU), competitive growth, 37 C, YPD
# In short: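 Amplicons of the tRNA-Arg(CCU) gene were sequenced, 100-nucleotide paired-end, from the start population and from each end population of a pooled yeast competition. The competition, in six parallel replicates, lasted 24 hours in YPD at 37°C. Fitness relative to wild type was calculated from changes in genotype frequencies. Genotypes had to have ≥ 100 starting reads, and estimates < 0.5 were set to 0.5.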
row,Variant,yeast fitness
1,U3G C11U A21U G44C A57U,≤ 0.5
2,U3G C5U G10A C31U G41C A43C,≤ 0.5
3,U3G C11U C46U C61G,≤ 0.5
4,U3G U28G,0.661
5,U3G C11U U19C A20U A42C A65C,≤ 0.5
6,U3C U8A C66A,0.529
7,C4A A20C C34A G39C A43U,0.512
8,U3C U8G U32A C33G C62U A65G,≤ 0.5
9,C4A A40G A65G,0.533
10,C4A A14U C29U G68A,≤ 0.5
11,U3G C31A G50A G67A,≤ 0.5
12,U3C G12A,0.963
13,U3G C11G C34U C55U,≤ 0.5
14,U3C U32C C33U A42U,0.563
15,U3C G12A A14U U54A A57U,≤ 0.5
16,U3G C4A A40U C62U G63C,≤ 0.5
17,U3G A43G,0.936
18,U3G C27G G50C,≤ 0.5
19,U3C G10C C33U A40C,≤ 0.5
20,U3G C5U A70G,≤ 0.5
21,U3C U8A U19A,0.63
22,U3C U32G C61A C62A,0.53
23,C4A A15C U28C C34G,≤ 0.5
24,C4A A57C C62U,≤ 0.5

row,Variant,yeast fitness
1,C4A A14C C60G C66U G68A,0.561
2,U3G C62U A70U,0.551
3,U3C G12A A37C A45U G48C G50A,≤ 0.5
4,C4A A45U C62U G68A,0.562
5,U3C G23A U28G,≤ 0.5
6,U3G A65U,0.855
7,U3C G52A,0.743
8,U3G U8A C31A A69C A70G,≤ 0.5
9,U3G G6A A14G G38C G41C A57C,0.62
10,U3G A15U C61A,≤ 0.5
11,U3G C30G A40C C46U C49U G68C,≤ 0.5
12,U3G G17C C33A U53G U54A,≤ 0.5
13,U3C G56A C60A,0.568
14,U3C G23C,0.695
15,C4A A21U G52A,≤ 0.5
16,U3G U7A G9A,≤ 0.5
17,U3G C22A G25C C33U,0.606
18,U3G A42G C62G,≤ 0.5
19,C4A A15G G17A C30G G48A U53C C62U,≤ 0.5
20,U3C G12A G25A,0.992
21,U3G C34G C62U,≤ 0.5
22,U3G U16C C29G,≤ 0.5
23,U3C U26A C31U,1.02
24,U3G,0.978

row,Variant,yeast fitness
1,U3C U7A C27A,≤ 0.5
2,U3C G12A C33G A42C A65G,≤ 0.5
3,U3C G17A C30G C61G,≤ 0.5
4,U3G C66G,0.712
5,U3G C66A,0.591
6,U3G C46U U59A,0.562
7,U3G C11U U19C A20U A42C C49U G56C,≤ 0.5
8,U3G G18A U28A,0.613
9,C4A A20G G44C A45G,0.506
10,U3C G18A,0.916
11,U3G U16C G48U,0.633
12,U3G A40G C46A,0.665
13,U3C U26C G44C U54A,≤ 0.5
14,C4A A20U C30U,≤ 0.5
15,U3G G17A C27G C33U A45G,≤ 0.5
16,U3C U19G A43U A65G G68A,≤ 0.5
17,U3G C5U A65U,0.651
18,C4A A14G C24U U32G A42U A43G C66U,≤ 0.5
19,U3G U26A C29A C34A G38A G67C,0.712
20,U3C G58C,0.97
21,C4A A21G C49G G63C,0.538
22,U3G A21C G51A,0.605
23,C4A A20U C34G C55G C60A,≤ 0.5
24,U3G G6A G17C C31G,≤ 0.5

row,Variant,yeast fitness
1,U3C G25C G48A,0.598
2,U3G A15G A21U G48A,≤ 0.5
3,C4A A43U,0.841
4,U3G C11U U35A G38A C66U,≤ 0.5
5,U3C G48C C55A,0.541
6,U3G C62G,0.739
7,U3G C62U,0.873
8,U3C U8A G25A A45G,0.578
9,U3G C27A,0.633
10,U3C U19G C27G C33G U53G,0.578
11,U3G C55A,0.644
12,U3C G18C C31G C34G,≤ 0.5
13,U3G U8C,0.681
14,U3C U28A U35C A37C G56C A57G G68U,≤ 0.5
15,U3C U13A C31U G41A,0.524
16,U3G A70C,0.897
17,U3C G58C G67C,0.701
18,C4A A20G G44C A45G C61U,≤ 0.5
19,U3G A20C,0.987
20,U3G U8C G68C,≤ 0.5
21,C4A A40C G41C,≤ 0.5
22,U3C G38A G48A,0.595
23,U3C G56A A69C,0.802
24,U3C U19A C27G C62U,≤ 0.5

row,Variant,yeast fitness
1,U3G A15U A36G,≤ 0.5
2,U3C U16C C30G C31G A37U G56C,≤ 0.5
3,U3G U35C A43U U54A A57C,≤ 0.5
4,U3G U7A G9A A69U,≤ 0.5
5,U3G C11U G17A U19C A20U A42C A65C A69U,≤ 0.5
6,U3G U35G A40C G48A C60U U64G A65U A69C,≤ 0.5
7,C4A A42U G68C,≤ 0.5
8,U3C G12A C30U C46G,≤ 0.5
9,U3G C24U C31U,0.793
10,C4A A14C U26C A36G A65U,≤ 0.5
11,U3G U8C C61G G63C,≤ 0.5
12,C4A A36C C49U A57G,≤ 0.5
13,U3C U8G U32A C33G A43U C61U C62U,≤ 0.5
14,U3G C31A G41A,≤ 0.5
15,C4A A15C C55U,0.58
16,U3G U8C C33U C66A,≤ 0.5
17,U3G G44C C55G,≤ 0.5
18,U3C U26C C30U A37G C61A,≤ 0.5
19,U3C G23C C66U,≤ 0.5
20,U3G C30U G48A,≤ 0.5
21,U3C G58A C61U A70G,0.777
22,U3G G10C U26C,≤ 0.5
23,U3G C5U C30U A40U C49U,≤ 0.5
24,U3C G18A C31A G56C A69C,≤ 0.5

row,Variant,yeast fitness
1,U3C U53A,0.664
2,U3G A14C C24G C60U U64A,≤ 0.5
3,U3G A14G C62A,0.603
4,U3C G25A U59A,0.642
5,U3G C24U U28C,0.599
6,U3C U7A G44C C61U C62U G63C C66U A69G,≤ 0.5
7,U3G C4A G9A G56A C61G,≤ 0.5
8,U3G A15U C46G C61A,≤ 0.5
9,C4A A20U U32C A43U,≤ 0.5
10,U3C U7A C29A G58A C61G A70U,0.531
11,C4A A42U,0.716
12,U3C G18A C31G,≤ 0.5
13,C4A A20G U28G G68C A70C,≤ 0.5
14,U3G U8C G50C G68C,≤ 0.5
15,U3G A37G,0.724
16,U3C G18A U53A U54G,0.544
17,U3C U19A C27U,0.696
18,C4A A20U,0.707
19,C4A A20C G50C A65C,≤ 0.5
20,U3G G17C A42U C62U,≤ 0.5
21,U3C G10C C55G,≤ 0.5
22,C4A A20G A37U C61A,≤ 0.5
23,U3G C46U,0.903
24,U3G C46A,0.802

row,Variant,yeast fitness
1,C4A A40U A43U A70U,≤ 0.5
2,U3C G23C C30A A36G G38C,≤ 0.5
3,U3G U26A,0.944
4,U3G C5G U19C C66U,0.57
5,C4A A45C U47A,0.708
6,U3G C30G C49U,≤ 0.5
7,U3G C5G C11U C29U U32C,≤ 0.5
8,C4A A15C A43G,≤ 0.5
9,U3G A20G C49U,≤ 0.5
10,U3G A37U U54C G58A C66U,≤ 0.5
11,U3G G17C C31A U35C A45U,≤ 0.5
12,C4A A36G,0.87
13,C4A A14G A36C U59A,0.686
14,U3G C5G C11U C29U U32C C60U,≤ 0.5
15,C4A A21G G51A A69G,≤ 0.5
16,C4A A40C C49G C60G,≤ 0.5
17,C4A A45C U47A A70G,≤ 0.5
18,U3C U19C C34U U53C,≤ 0.5
19,U3C U16C C49G,≤ 0.5
20,U3C G12A A45U C55U,≤ 0.5
21,C4A A15C A70U,≤ 0.5
22,U3C G12A A21G C46G G50A,≤ 0.5
23,U3C G10C C34U,0.586
